Results collected from several papers.
Compare with care: the assays were run in different laboratories.
Target: Ephrin type-B receptor 2 (EPHB2, Homo sapiens, UniProt P29323)
One construct used (P29323 19-1055): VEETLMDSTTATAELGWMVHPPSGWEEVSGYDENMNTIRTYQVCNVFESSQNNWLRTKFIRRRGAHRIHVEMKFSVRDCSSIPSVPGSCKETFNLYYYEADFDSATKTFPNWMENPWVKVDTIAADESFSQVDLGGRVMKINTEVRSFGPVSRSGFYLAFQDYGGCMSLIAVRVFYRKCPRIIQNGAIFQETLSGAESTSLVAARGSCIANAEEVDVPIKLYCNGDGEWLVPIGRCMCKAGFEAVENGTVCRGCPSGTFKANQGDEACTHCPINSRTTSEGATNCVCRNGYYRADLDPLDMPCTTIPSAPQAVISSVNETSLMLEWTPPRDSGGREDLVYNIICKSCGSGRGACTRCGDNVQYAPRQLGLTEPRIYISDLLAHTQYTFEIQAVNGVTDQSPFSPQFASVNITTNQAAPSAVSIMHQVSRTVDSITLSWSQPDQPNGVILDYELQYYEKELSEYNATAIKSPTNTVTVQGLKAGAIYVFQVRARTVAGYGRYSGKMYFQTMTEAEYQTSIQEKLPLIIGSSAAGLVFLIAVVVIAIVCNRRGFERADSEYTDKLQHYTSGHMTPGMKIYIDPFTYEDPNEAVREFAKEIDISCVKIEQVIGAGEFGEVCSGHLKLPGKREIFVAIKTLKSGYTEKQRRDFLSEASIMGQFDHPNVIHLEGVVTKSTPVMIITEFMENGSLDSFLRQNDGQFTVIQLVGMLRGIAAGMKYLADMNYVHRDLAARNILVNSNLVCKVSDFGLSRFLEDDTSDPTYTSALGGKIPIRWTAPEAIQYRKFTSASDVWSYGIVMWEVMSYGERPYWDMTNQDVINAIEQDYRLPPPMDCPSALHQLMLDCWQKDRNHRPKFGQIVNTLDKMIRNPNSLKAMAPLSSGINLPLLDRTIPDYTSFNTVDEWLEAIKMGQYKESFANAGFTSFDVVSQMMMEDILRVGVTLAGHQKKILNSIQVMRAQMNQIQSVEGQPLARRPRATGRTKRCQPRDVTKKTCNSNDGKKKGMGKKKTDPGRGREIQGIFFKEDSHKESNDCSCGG

Compound	read-out	method	tested at	remaining binding [%]
Nc1ncc2c(n1)-c1c([nH]c3ccc(C#CC4CC4)cc13)CCCC2	binding	competition with immobilised ligand	1 µM	90
COc1ccc2c(c1)O[C@@H](c1ccc(OC)c(OC)c1)C[C@H]2NC(=O)C1(c2ccc3c(c2)OC(F)(F)O3)CC1	cell-free assay	competition with immobilised ligand	1 µM	100
Cc1cnc(Nc2ccc(C(=O)N3CCC(N4CCCC4)CC3)cc2)nc1-c1cc2ccccc2s1	binding	competition with immobilised ligand	1 µM	65
C[C@@H]1CN(c2cc(-c3n[nH]c4ccc(OC5(C)CC5)cc34)ncn2)C[C@H](C)O1	cell-free assay	competition with immobilised ligand	0.1 µM	90
N[C@@H]1CCN(c2nccc(-c3cnn4ncccc34)n2)C1	binding	–	1 µM	100
O=C(NCC1CCOCC1)c1n[nH]cc1NC(=O)c1c(F)cccc1F	binding	competition with immobilised ligand	1 µM	98
Cc1nc(Cc2cccc(C(F)(F)F)c2)sc1-c1ccc(C(N)=O)nc1	cell-free assay	competition with immobilised ligand	1 µM	86
c1cnn2ncc(-c3ccnc(N4CCC45COC5)n3)c2c1	binding	–	1 µM	100
COc1cnc(Nc2cccc(S(N)(=O)=O)c2)nc1N1CCN(c2ccccc2)C(=O)C1	binding	competition with immobilised ligand	1 µM	99
Cn1cc(Cl)c2c(Oc3c(F)cc(Nc4cc(Cl)nc(N)n4)cc3F)ccnc21	cell-free assay	competition with immobilised ligand	0.1 µM	100
CN(c1nccc(-c2cnn3ncccc23)n1)C1CC1	binding	–	1 µM	100
CS(=O)(=O)NCC[C@H](NC(=O)c1cncc2c1cnn2-c1ccc(F)cc1)c1ccnc(S(C)(=O)=O)c1	cell-free assay	competition with immobilised ligand	1 µM	92
COc1ncc2cc3ccccc3nc2c1C#N	cell-free assay	competition with immobilised ligand	5 µM	99
O=C(c1ccc(Nc2nccc(-c3cc4ccccc4s3)n2)cc1)N1CCC(N2CCCC2)CC1	binding	competition with immobilised ligand	1 µM	100
C[C@@H]1CCN(c2nccc(-c3cnn4ncccc34)n2)C1	binding	–	1 µM	100
CCN1CCN(Cc2ccc(C(=O)Nc3ccc(C)c(Oc4ccc5c(c4)CC(=O)N5)c3)cc2C(F)(F)F)CC1	binding	competition with immobilised ligand	1 µM	100
O=C(O)[C@H]1[C@H](Cn2nnc3ccccc3c2=O)CC[C@@H]1C(=O)c1ccc(OCCC2CCOCC2)cc1	cell-free assay	competition with immobilised ligand	1 µM	100
COc1ccnn2ncc(-c3ccnc(N(C)C)n3)c12	binding	–	1 µM	100
